# Active and inactive are the calls of the source. The calls are words filed in the database; no cut-off is given here.
# Legend:
# [1] = Inhibition of ROS1-S1986F-G2032R-L2086F mutant/CD74 (unknown origin) expressed in mouse BaF3 cells; type: cell-based, Homo sapiens
# [2] = PROTAC activity at CRBN/ROS1 in mouse BaF3 cells assessed as ROS1 degradation by immunoblotting assay; type: cell-based
# How it was run: (§1)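 IL-3-independent Ba/F3 cells expressing CD74-ROS1 variants were treated with compound. ROS1 and phospho-ROS1 were quantified by capillary immunoassay (WES) in duplicate experiments. DC50 is the concentration that lowers ROS1 or p-ROS1 by 50%; Dmax is the maximal degradation.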
# BaF3 [3] = assay: PROTAC activity at CRBN/ROS1 in mouse BaF3 cells assessed as maximum ROS1 degradation by immunoblotting assay relative to control; type: cell-based; how it was run: as §1
# BaF3 [4] = assay: Antiproliferative activity against mouse BaF3 cells expressing CD74-ROS1 incubated for 72 hrs by Alamar blue reagent based plate reader assay; type: functional, cell-based; settings: BaF3, 72 h
# How it was run: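 Ba/F3 cells stably expressing CD74- or SLC34A2-ROS1 fusions (wild type or mutant), made by retroviral transduction, selected with puromycin, and grown without IL-3 for ≥2 weeks. Alamar Blue added for 4 h. IC50 from sigmoidal nonlinear regression; mean ± SD of triplicate experiments.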
# [5] = Inhibition of ROS1-G2032R-F2075C mutant/SLC34A2 (unknown origin) expressed in mouse BaF3 cells; type: cell-based, Homo sapiens
# [6] = Inhibition of ROS1-V2098I mutant/SLC34A2 (unknown origin) expressed in mouse BaF3 cells; type: cell-based, Homo sapiens
# BaF3 [7] = assay: Antiproliferative activity against mouse BaF3 cells harboring ROS1 G2032R mutant incubated for 72 hrs by Alamar blue reagent based plate reader assay; settings: BaF3, 72 h
# BaF3 [8] = assay: Induction of ROS1 D2033N degradation in mouse BaF3 cells assessed as reduction in ROS1 level by Western blotting analysis; type: cell-based; how it was run: as §1
# BaF3 [9] = assay: Induction of ROS1 L2026M degradation in mouse BaF3 cells assessed as reduction in p-ROS1 level by Western blotting analysis; type: cell-based; how it was run: as §1
# [10] = Induction of ERBB4 (unknown origin) degradation by Western blotting analysis; set-up: species or system Homo sapiens
# [11] = molecular target: Proto-oncogene tyrosine-protein kinase ROS (Homo sapiens, UniProt P08922); assay: Induction of ROS1 (unknown origin) degradation by Western blotting analysis
# Proto-oncogene tyrosine-protein kinase ROS, sequence (P08922 whole entry): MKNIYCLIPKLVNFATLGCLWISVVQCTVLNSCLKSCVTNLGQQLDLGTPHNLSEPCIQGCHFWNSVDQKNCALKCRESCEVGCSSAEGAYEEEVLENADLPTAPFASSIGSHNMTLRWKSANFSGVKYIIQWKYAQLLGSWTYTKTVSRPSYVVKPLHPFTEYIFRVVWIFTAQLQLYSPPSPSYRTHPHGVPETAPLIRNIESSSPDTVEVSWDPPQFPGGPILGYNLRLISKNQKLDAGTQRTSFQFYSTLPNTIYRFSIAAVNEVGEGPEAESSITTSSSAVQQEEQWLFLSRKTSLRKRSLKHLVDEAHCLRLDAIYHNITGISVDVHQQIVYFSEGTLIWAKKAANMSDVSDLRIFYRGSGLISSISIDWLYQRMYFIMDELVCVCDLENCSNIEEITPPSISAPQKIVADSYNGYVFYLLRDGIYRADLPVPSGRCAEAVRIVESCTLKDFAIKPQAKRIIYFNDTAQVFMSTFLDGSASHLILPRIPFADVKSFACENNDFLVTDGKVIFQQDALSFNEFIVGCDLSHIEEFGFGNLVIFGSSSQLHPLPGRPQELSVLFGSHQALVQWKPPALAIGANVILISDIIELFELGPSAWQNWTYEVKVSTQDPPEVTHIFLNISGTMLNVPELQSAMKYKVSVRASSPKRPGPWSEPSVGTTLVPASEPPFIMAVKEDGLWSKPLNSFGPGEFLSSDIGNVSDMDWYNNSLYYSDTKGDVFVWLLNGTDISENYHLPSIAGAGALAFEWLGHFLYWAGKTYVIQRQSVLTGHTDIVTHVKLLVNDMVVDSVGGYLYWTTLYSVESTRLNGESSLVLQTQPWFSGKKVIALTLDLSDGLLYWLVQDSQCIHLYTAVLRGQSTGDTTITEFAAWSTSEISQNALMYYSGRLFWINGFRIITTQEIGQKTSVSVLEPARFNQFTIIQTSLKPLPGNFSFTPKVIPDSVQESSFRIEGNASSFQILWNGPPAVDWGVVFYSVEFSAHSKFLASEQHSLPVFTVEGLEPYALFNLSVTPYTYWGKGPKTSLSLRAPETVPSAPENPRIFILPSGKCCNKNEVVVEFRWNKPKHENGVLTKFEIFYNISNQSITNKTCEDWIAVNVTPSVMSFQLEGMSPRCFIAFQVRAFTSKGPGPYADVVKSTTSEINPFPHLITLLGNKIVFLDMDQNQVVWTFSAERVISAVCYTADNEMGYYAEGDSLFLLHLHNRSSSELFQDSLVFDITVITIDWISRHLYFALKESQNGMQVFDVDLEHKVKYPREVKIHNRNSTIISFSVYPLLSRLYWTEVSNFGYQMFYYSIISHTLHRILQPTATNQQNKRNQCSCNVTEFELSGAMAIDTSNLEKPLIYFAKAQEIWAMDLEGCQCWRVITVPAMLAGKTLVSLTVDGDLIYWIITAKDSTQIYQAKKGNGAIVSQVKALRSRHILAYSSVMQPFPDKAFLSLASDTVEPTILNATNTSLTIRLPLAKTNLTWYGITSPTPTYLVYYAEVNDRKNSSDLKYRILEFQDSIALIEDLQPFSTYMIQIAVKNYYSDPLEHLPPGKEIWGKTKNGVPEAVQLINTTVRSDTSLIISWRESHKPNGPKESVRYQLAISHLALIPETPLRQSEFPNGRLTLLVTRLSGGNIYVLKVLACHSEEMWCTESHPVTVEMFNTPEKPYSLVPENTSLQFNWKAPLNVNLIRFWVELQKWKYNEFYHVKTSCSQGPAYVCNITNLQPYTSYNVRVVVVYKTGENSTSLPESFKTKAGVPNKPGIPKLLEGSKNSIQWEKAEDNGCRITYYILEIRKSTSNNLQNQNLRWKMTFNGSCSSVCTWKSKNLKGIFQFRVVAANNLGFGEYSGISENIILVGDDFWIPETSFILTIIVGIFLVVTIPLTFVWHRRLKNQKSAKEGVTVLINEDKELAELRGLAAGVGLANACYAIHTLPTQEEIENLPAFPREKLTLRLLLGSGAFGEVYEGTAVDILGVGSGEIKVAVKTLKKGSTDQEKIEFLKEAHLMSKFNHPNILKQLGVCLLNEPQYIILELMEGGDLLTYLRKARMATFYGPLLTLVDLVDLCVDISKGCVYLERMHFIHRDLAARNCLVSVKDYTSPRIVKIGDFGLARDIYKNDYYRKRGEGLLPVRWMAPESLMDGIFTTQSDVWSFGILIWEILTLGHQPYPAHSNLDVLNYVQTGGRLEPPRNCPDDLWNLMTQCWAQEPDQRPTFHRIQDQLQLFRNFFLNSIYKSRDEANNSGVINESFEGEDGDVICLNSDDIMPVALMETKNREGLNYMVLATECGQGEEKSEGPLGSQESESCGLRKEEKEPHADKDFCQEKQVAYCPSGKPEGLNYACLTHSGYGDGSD
# How it was run: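 Ba/F3 cells stably expressing CD74-ROS1 (retroviral transduction, puromycin-selected, IL-3 withdrawn at least 2 weeks before use) were grown in RPMI with 10% FBS and treated with compound diluted from DMSO stock in RPMI. Total ROS1 and p-ROS1 were quantified by WES capillary immunoblot in duplicate experiments. DC50 is the concentration that reduces protein by 50%, and Dmax is the maximal degradation.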
# BaF3 [12] = assay: Induction of ROS1 L2026M degradation in mouse BaF3 cells assessed as reduction in ROS1 level by Western blotting analysis; type: cell-based; how it was run: as §1
# [13] = Induction of FLT3 (unknown origin) degradation by Western blotting analysis; set-up: species or system Homo sapiens
# BaF3 [14] = assay: Induction of ROS1 G2032R/F2075V degradation in mouse BaF3 cells assessed as reduction in p-ROS1 level by Western blotting analysis; type: cell-based; how it was run: as §1
# NCI-H2228 [15] = assay: Induction of ALK degradation in human NCI-H2228 cells at 100 nM incubated for 24 hrs by proteomics analysis; type: cell-based
# How it was run: (§2)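 Lysates in RIPA with protease/phosphatase inhibitors, protein measured by BCA, trypsin-digested and TMT-labelled. Relative abundance taken as the ratio of TMT reporter ions in degrader-treated versus inhibitor-treated cells.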
# [16] = Induction of LTK (unknown origin) degradation by Western blotting analysis; set-up: species or system Homo sapiens
# BaF3 [17] = assay: Induction of ROS1 G2032R degradation in mouse BaF3 cells assessed as reduction in ROS1 level by Western blotting analysis; type: cell-based; how it was run: as §1
# [18] = Induction of CLK1 (unknown origin) degradation by Western blotting analysis; set-up: species or system Homo sapiens
# NCI-H2228 [19] = assay: Induction of FAK degradation in human NCI-H2228 cells at 100 nM incubated for 24 hrs by proteomics analysis; type: cell-based; how it was run: as §2
# BaF3 [20] = assay: Induction of ROS1 D2033N degradation in mouse BaF3 cells assessed as reduction in p-ROS1 level by Western blotting analysis; type: cell-based; how it was run: as §1
# BaF3 [21] = assay: Induction of ROS1 G2032R degradation in mouse BaF3 cells assessed as reduction in p-ROS1 level by Western blotting analysis; type: cell-based; how it was run: as §1
# BaF3 [22] = assay: Induction of ROS1 degradation in mouse BaF3 cells assessed as reduction in ROS1 level by Western blotting analysis; type: cell-based; how it was run: as §1
# NCI-H2228 [23] = assay: Induction of FER degradation in human NCI-H2228 cells at 100 nM incubated for 24 hrs by proteomics analysis; type: cell-based; how it was run: as §2
# BaF3 [24] = assay: Induction of ROS1 degradation in mouse BaF3 cells assessed as reduction in p-ROS1 level by Western blotting analysis; type: cell-based; how it was run: as §1
# CD74-ROS1 = CD74-ROS1 (Homo sapiens, UniProt P08922); assay: Inhibition of ROS1/CD74 (unknown origin) expressed in mouse BaF3 cells; type: cell-based
# CD74-ROS1, sequence (P04233 whole entry): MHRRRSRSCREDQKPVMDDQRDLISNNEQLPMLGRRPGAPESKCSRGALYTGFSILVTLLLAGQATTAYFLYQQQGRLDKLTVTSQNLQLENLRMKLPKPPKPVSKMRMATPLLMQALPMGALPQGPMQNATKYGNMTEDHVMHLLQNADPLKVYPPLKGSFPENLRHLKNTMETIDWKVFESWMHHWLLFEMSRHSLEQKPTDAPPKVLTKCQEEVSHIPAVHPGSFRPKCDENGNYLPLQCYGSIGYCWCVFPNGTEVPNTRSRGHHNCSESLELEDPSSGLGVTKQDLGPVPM
# CD74-ROS1, sequence (P08922 whole entry): as the sequence (P08922 whole entry) above
# BaF3 [25] = assay: Induction of ROS1 G2032R/F2075V degradation in mouse BaF3 cells assessed as reduction in ROS1 level by Western blotting analysis; type: cell-based; how it was run: as §1
structure (smiles),measurement,setting,value
COc1cc(N2CCC(N3CCN(C)CC3)CC2)ccc1Nc1ncc(Cl)c(Nc2ccccc2P(C)(C)=O)n1 [BRIGATINIB],IC50,[1],> 2 µM
COc1cc(N2CCN(CC3CCN(c4ccc5c(c4)CN(C4CCC(=O)NC4=O)C5=O)CC3)CC2)ccc1Nc1ncc(Cl)c(Nc2ccccc2P(C)(C)=O)n1 (stereo unspecified),DC50,[2],0.011 µM
same,Emax,BaF3 [3],93%
same,IC50,BaF3 [4],0.0095 µM
C[C@H]1CNC(=O)c2cnn3ccc(nc23)N[C@H](C)c2cc(F)ccc2O1 [REPOTRECTINIB],IC50,[1],> 2 µM
same,IC50,[5],> 2 µM
C[C@H]1Oc2cc(cnc2N)-c2c(nn(C)c2C#N)CN(C)C(=O)c2ccc(F)cc21 [LORLATINIB],IC50,[1],> 2 µM
same,IC50,[6],0.0015 µM
Cc1cc(Nc2ncc(Cl)c(Nc3ccccc3S(=O)(=O)C(C)C)n2)c(OC(C)C)cc1C1CCN(C2CCN(C3CN(c4ccc5c(c4)C(=O)N(C4CCC(=O)NC4=O)C5=O)C3)CC2)CC1 (stereo unspecified),DC50,[2],0.045 µM
COc1cc(N2CCC(N3CCN(C4CN(c5cccc6c5C(=O)N(C5CCC(=O)NC5=O)C6=O)C4)CC3)CC2)ccc1Nc1ncc(Cl)c(Nc2ccccc2P(C)(C)=O)n1 (stereo unspecified),DC50,[2],0.108 µM
same,Emax,BaF3 [3],77%
same,IC50,BaF3 [7],1.04 µM
same,IC50,BaF3 [4],0.113 µM
COc1cc(N2CCC(N3CCN(CC4CN(c5cccc6c5C(=O)N(C5CCC(=O)NC5=O)C6=O)C4)CC3)CC2)ccc1Nc1ncc(Cl)c(Nc2ccccc2P(C)(C)=O)n1 (stereo unspecified),DC50,[2],0.056 µM
same,Emax,BaF3 [3],79%
same,IC50,BaF3 [7],0.244 µM
same,IC50,BaF3 [4],0.041 µM
COc1cc(N2CCC(N3CCN(CC4CCN(c5ccc6c(c5)CN(C5CCC(=O)NC5=O)C6=O)CC4)CC3)CC2)ccc1Nc1ncc(Cl)c(Nc2ccccc2P(C)(C)=O)n1 (stereo unspecified),Activity,BaF3 [8],Dose-Dependent Effect
same,Activity,BaF3 [9],Dose-Dependent Effect
same,DC50,[10],> 1 µM
same,DC50,[11],0.0038 µM
same,Activity,BaF3 [12],Dose-Dependent Effect
same,DC50,[2],0.0038 µM
same,DC50,[13],> 1 µM
same,Activity,BaF3 [14],Dose-Dependent Effect
same,Activity,NCI-H2228 [15],Active
same,DC50,[16],> 1 µM
same,Activity,BaF3 [17],Dose-Dependent Effect
same,DC50,[18],> 1 µM
same,Activity,NCI-H2228 [19],Active
same,Activity,BaF3 [20],Dose-Dependent Effect
same,Activity,BaF3 [21],Dose-Dependent Effect
same,Activity,BaF3 [22],Dose-Dependent Effect
same,Activity,NCI-H2228 [23],Active
same,Activity,BaF3 [24],Dose-Dependent Effect
same,IC50,CD74-ROS1,0.0016 µM
same,Activity,BaF3 [25],Dose-Dependent Effect
COc1cc(N2CCC(N3CCN(CC4CCN(c5cccc6c5C(=O)N(C5CCC(=O)NC5=O)C6=O)CC4)CC3)CC2)ccc1Nc1ncc(Cl)c(Nc2ccccc2P(C)(C)=O)n1 (stereo unspecified),DC50,[2],0.006 µM
same,Emax,BaF3 [3],99%
same,IC50,BaF3 [7],0.087 µM
same,IC50,BaF3 [4],0.0112 µM

# Reference: ChEMBL document CHEMBL6127098, “Discovery of Oral Degraders of the ROS1 Fusion Protein with Potent Activity against Secondary Resistance Mutations” (J Med Chem, 2024)
